Results published in ChEMBL document CHEMBL1122186, “Synthesis and spasmolytic activities of 2-(1,2-benzisoxazol-3-yl)-3-[[omega-(dialkylamino)alkoxy]phenyl]acrylonitriles” (1982).

Columns and labels:
Format in all cases: functional
Mus musculus [1] = organism: Mus musculus
Cavia porcellus [2] = organism: Cavia porcellus; experiment: (§1) Inhibitory effect on the response of isolated ileum to acetylcholine (anti-ACh activity) in guinea pig was determined
Outline: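 Ileum contraction to acetylcholine (1.1 × 10^-4 mM), with compound added 2 min before the agonist. Three concentrations per compound, percent inhibition averaged over four experiments. ID50 is derived graphically.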

Mus musculus [3] = experiment: Percent inhibition of the charcoal meal transfer in mice(100 mg/kg) was determined
Outline: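 Male ddN mice (20–25 g) are fasted 18 h and dosed orally. Charcoal meal (5% charcoal in 10% tragacanth) is given orally 20 min later, and mice are killed after 30 min. Charcoal travel is expressed as % of small-intestine length (pylorus to caecum). The group mean (n=7) is compared with the vehicle group (n=7) as percent change.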

Cavia porcellus [4] = organism: Cavia porcellus; experiment: as §1; remark: listed apart in the source
Outline: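 Isolated ileum contracted with acetylcholine (1.1 × 10^-4 mM). Test compound added 2 min before the agonist. Each compound was tested at three concentrations, with percent inhibition of the contraction as the mean of four experiments. ID50, the concentration giving 50% inhibition, was read off by the usual graphic method.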

| Structure (SMILES) | Inhibition (Mus musculus [1]) [%] | also measured |
| --- | --- | --- |
| Cl.N#C/C(=C\c1ccccc1OCCN1CCCCC1)c1noc2ccc(Cl)cc12.O | 37 |  |
| C[N+]1(CCOc2ccccc2/C=C(\C#N)c2noc3ccccc23)CCOCC1.[I-] | 12 |  |
| Cl.N#C/C(=C\c1ccccc1OCCCN1CCCCCC1)c1noc2ccccc12 | 21 |  |
| COc1ccc2onc(/C(C#N)=C/c3ccccc3OCCN3CCOCC3)c2c1.Cl | 48 | ID50 (Cavia porcellus [2]): 32 µM |
| Cl.N#C/C(=C\c1cccc(OCCN2CCOCC2)c1)c1noc2ccccc12 | 32 |  |
| Cl.N#C/C(=C\c1ccccc1OCCCCN1CCOCC1)c1noc2ccccc12 | 22 |  |
| CN1[C@@H]2CC[C@H]1C[C@@H](OC(=O)C(CO)c1ccccc1)C2.O=S(=O)(O)O (stereo not given in full) [ATROPINE SULFATE] | 27 | ID50 (Cavia porcellus [2]): 0.0072 µM |
| CCN(CC)CCOc1ccccc1/C=C(\C#N)c1noc2ccccc12.Cl | 20 |  |
| COc1ccc2onc(/C(C#N)=C/c3ccccc3OCCN3CCCCC3)c2c1.Cl.O |  | Inhibition (Mus musculus [3]): 51%; ID50 (Cavia porcellus [2]): 25 µM |
| Cl.N#C/C(=C\c1ccccc1OCCN1CCOCC1)c1noc2ccccc12.O | 55 | ID50 (Cavia porcellus [2]): 22 µM |
| CCN(CC)CCOc1ccccc1/C=C(\C#N)c1noc2ccc(O)cc12.Cl | 14 |  |
| COc1ccc(Cc2nccc3cc(OC)c(OC)cc23)cc1OC.Cl [PAPAVERINE HYDROCHLORIDE] | 1 |  |
| Cl.N#C/C(=C\c1ccccc1OCCN1CCCC1)c1noc2ccc(Cl)cc12 | 19 |  |
| COc1ccc2onc(/C(C#N)=C/c3ccccc3OCCN3CCCC3)c2c1.Cl.O | 33 |  |
| Cl.N#C/C(=C\c1ccccc1OCCN1CCCC1)c1noc2ccccc12 | 22 |  |
| Cl.N#C/C(=C\c1ccccc1OCCN1CCCCC1)c1noc2ccccc12.O | 45 | ID50 (Cavia porcellus [2]): 8.7 µM |
| CN(C)CCOc1ccccc1/C=C(\C#N)c1noc2ccccc12.Cl.O | 37 | ID50 (Cavia porcellus [2]): 16 µM |
| Cl.N#C/C(=C\c1ccccc1OCCN1CCOCC1)c1noc2ccc(O)cc12 | 4 |  |
| CN(C)CCOc1ccccc1/C=C(\C#N)c1noc2ccc(Cl)cc12.Cl | 11 |  |
| CN1CC[C@]23c4c5ccc(O)c4O[C@H]2[C@@H](O)C=C[C@H]3[C@H]1C5.Cl [MORPHINE HYDROCHLORIDE] | 64 | ID50 (Cavia porcellus [4]): 5.3 µM |
| Br.N#C/C(=C\c1ccccc1OCCN1CCCCCC1)c1noc2ccccc12 | 27 |  |
| Cl.N#C/C(=C\c1ccccc1OCCCN1CCOCC1)c1noc2ccccc12 | 46 |  |
| Cl.N#C/C(=C\c1ccccc1OCCN1CCOCC1)c1noc2ccc(Cl)cc12.O | 11 |  |
| Cl.N#C/C(=C\c1ccc(OCCCN2CCCCC2)cc1)c1noc2ccccc12.O | 19 |  |
| CCCC[N+]1(C)[C@@H]2C[C@@H](OC(=O)[C@H](CO)c3ccccc3)C[C@H]1[C@@H]1O[C@@H]12.[Br-] (stereo not given in full) [BUTYLSCOPOLAMINE BROMIDE] | 19 | ID50 (Cavia porcellus [2]): 0.075 µM |
| CN(C)CCCOc1ccccc1/C=C(\C#N)c1noc2ccccc12.Cl | 9 |  |
| Cl.N#C/C(=C\c1ccccc1OCCN1CCCCC1)c1noc2ccc(O)cc12 | 39 |  |
